Test results published in ChEMBL document CHEMBL3044914, “Synthesis of novel 12-aryl-8,9,10,12-tetrahydrobenzo[a]xanthene-11-thiones and evaluation of their biocidal effects” (2012).
In brackets after ≈: the same amount, converted by molar mass.

Tests used:
[1] = Inhibition of soil urease assessed as urea-N level at 1% compound level measured after 9 hr; settings: concentration not given here
Outline: (§1)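 Soil from cultivated institute farm fields, 50 g air-dried per beaker, moisture kept daily with distilled water. Compound in acetone added at 1% of applied urea-N (0.1 mg); urea-alone control; completely randomized design, three replicates. 5 g samples taken at 9 and 27 h, extracted with 1 M sodium sulfate containing phenyl mercuric acetate to stop hydrolysis; urea-N estimated.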

Athelia rolfsii = test: Antifungal activity against Athelia rolfsii by food poison technique; type: functional; settings: Agroathelia rolfsii; read-out: ED50 (the source's name)
[2] = Inhibition of soil urease assessed as urea-N level at 1% compound level measured after 27 hr; settings: concentration not given here; outline: as §1
Spodoptera litura [3] = test: Insecticidal activity against Spodoptera litura third-instar larvae exposed to 0.1% compound on ventral side of larvae assessed as mortality after 24 hr post compound treatment by contact method; type: functional
Outline: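 Topical treatment of third-instar larvae aged 7 ± 1 day. Each treatment was run in triplicate with solvent as control. Mortality was recorded after 24 h.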

Spodoptera litura [4] = test: Insecticidal activity against Spodoptera litura third-instar larvae fed on 0.1% compound pre-treated castor leaves assessed as mortality after 24 hr post compound treatment by feeding method; type: functional
Outline: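 Castor leaf was dipped for 2 s in a 0.1% solution, air-dried and placed on moist filter paper in 9 cm Petri plates. Third-instar larvae aged 7 ± 1 day were prestarved 4 h and released singly into each plate. There were thirty replications per treatment, with a solvent control. Mortality was scored at 24 h.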

Spodoptera litura [5] = test: Insect growth regulatory activity against Spodoptera litura third-instar larvae assessed as mortality at 0.1% measured after 24 hr post compound treatment by leaf-dip method; type: functional
Outline: (§2)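 Third-instar larvae were reared on artificial diet, newly moulted and pre-weighed at 30–40 mg. The 0.1% solution was a stock, applied at different concentrations. Leaves on moistened filter paper in Petri dishes were sprayed with the test solution and dried. Ten larvae were placed per dish, in triplicate, with carrier-solvent controls. Larval weight, mortality, pupation, deformed pupae, intermediates, adult emergence and deformed adults were recorded after 24 h.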

Spodoptera litura [6] = test: Insect growth regulatory activity against Spodoptera litura third-instar larvae assessed as growth inhibition index at 0.1% measured after 24 hr post compound treatment by leaf-dip method; type: functional
Spodoptera litura [7] = test: Insect growth regulatory activity against Spodoptera litura third-instar larvae assessed as abnormal or dead larva level at 0.1% measured after 24 hr post compound treatment by leaf-dip method; type: functional; outline: as §2
Spodoptera litura [8] = test: Insect growth regulatory activity against Spodoptera litura third-instar larvae assessed as normal adult level at 0.1% measured after 24 hr post compound treatment by leaf-dip method; type: functional
Fusarium oxysporum = test: Antifungal activity against Fusarium oxysporum by food poison technique; type: functional; settings: read-out: ED50 (the source's name)
Alternaria porri = test: Antifungal activity against Alternaria porri by food poison technique; type: functional; settings: read-out: ED50 (the source's name)
Macrophomina phaseolina = test: Antifungal activity against Rhizoctonia bataticola by food poison technique; type: functional; settings: read-out: ED50 (the source's name)
Spodoptera litura [9] = test: Insect growth regulatory activity against Spodoptera litura third-instar larvae assessed as abnormal pupa or dead pupa level at 0.1% measured after 24 hr post compound treatment by leaf-dip method; type: functional; outline: as §2

Structure (SMILES)	inhibition [1] [%]	EC50 (Athelia rolfsii) [µg/mL]	inhibition [2] [%]	mortality (Spodoptera litura [3]) [%]	mortality (Spodoptera litura [4]) [%]	mortality (Spodoptera litura [5]) [%]	growth inhibition (GI) (Spodoptera litura [6]) [%]	Activity (Spodoptera litura [7]) [%]	Activity (Spodoptera litura [8]) [%]	EC50 (Fusarium oxysporum) [µg/mL]	EC50 (Alternaria porri) [µg/mL]	EC50 (Macrophomina phaseolina) [µg/mL]	Activity (Spodoptera litura [9]) [%]
CC1(C)CC(=S)C2=C(C1)Oc1ccc3ccccc3c1C2c1cccc(Br)c1 (stereo unspecified)	15	478 (≈ 1060 µM)	6	30	10	50	100	50	0	310 (≈ 689 µM)	321 (≈ 714 µM)	475 (≈ 1060 µM)	
CC1(C)CC(=S)C2=C(C1)Oc1ccc3ccccc3c1C2c1ccc2ccccc2c1 (stereo unspecified)	1	199 (≈ 473 µM)	3	0	80	0	30	20	70	189 (≈ 448 µM)	165 (≈ 393 µM)	244 (≈ 580 µM)	10
CC1(C)C(C=C(Cl)Cl)C1C(=O)OC(C#N)c1cccc(Oc2ccccc2)c1 (stereo not drawn) [ALPHA-CYPERMETHRIN]				100									
CC1(C)CC(=S)C2=C(C1)Oc1ccc3ccccc3c1C2c1ccc(F)cc1 (stereo unspecified)	-3	358 (≈ 922 µM)	0	10	40	0	50		50	260 (≈ 670 µM)	199 (≈ 511 µM)	345 (≈ 888 µM)	0
Cc1ccc(C2C3=C(CC(C)(C)CC3=S)Oc3ccc4ccccc4c32)cc1 (stereo unspecified)	33	321 (≈ 834 µM)	12	10	20	30	50	10	50	410 (≈ 1070 µM)	385 (≈ 1000 µM)	489 (≈ 1270 µM)	10
COc1ccc(C2C3=C(CC(C)(C)CC3=S)Oc3ccc4ccccc4c32)cc1 (stereo unspecified)	5	365 (≈ 912 µM)	-4	0	10	10	40	10	60	279 (≈ 697 µM)	406 (≈ 1010 µM)	478 (≈ 1190 µM)	20
COc1ccccc1C1C2=C(CC(C)(C)CC2=S)Oc2ccc3ccccc3c21 (stereo unspecified)	24	324 (≈ 810 µM)	6	15	30	30	60	20	40	336 (≈ 838 µM)	418 (≈ 1040 µM)	484 (≈ 1210 µM)	10
CC1(C)CC(=S)C2=C(C1)Oc1ccc3ccccc3c1C2c1ccc(Cl)cc1 (stereo unspecified)	35	280 (≈ 692 µM)	18	30	40	40	70	10	30	245 (≈ 606 µM)	311 (≈ 767 µM)	334 (≈ 825 µM)	20
CCCCC(O)(Cn1cncn1)c1ccc(Cl)cc1Cl (stereo unspecified) [HEXACONAZOLE]		13 (≈ 41.2 µM)								20.6 (≈ 65.4 µM)	25.5 (≈ 81.3 µM)	334 (≈ 1060 µM)	
O=[N+]([O-])c1ccc(C2C3=C(CCCC3=S)Oc3ccc4ccccc4c32)cc1 (stereo unspecified)	1	670 (≈ 1730 µM)	-1	0	70	50	80	10	20	358 (≈ 923 µM)	212 (≈ 547 µM)	555 (≈ 1430 µM)	
S=C1CCCC2=C1C(c1cccc(Cl)c1)c1c(ccc3ccccc13)O2 (stereo unspecified)	6	426 (≈ 1130 µM)	2	30	60	30	60	20	40	320 (≈ 850 µM)	268 (≈ 712 µM)	380 (≈ 1010 µM)	10
CC1(C)CC(=S)C2=C(C1)Oc1ccc3ccccc3c1C2c1cccs1 (stereo unspecified)	4	457 (≈ 1210 µM)	-8	0	10	15	35	0	65	375 (≈ 997 µM)	456 (≈ 1210 µM)	590 (≈ 1570 µM)	20
S=C1CCCC2=C1C(c1ccccc1)c1c(ccc3ccccc13)O2 (stereo unspecified)	47	500 (≈ 1460 µM)	22	10	30	40	50	0	50	287 (≈ 839 µM)	210 (≈ 613 µM)	438 (≈ 1280 µM)	10
S=C1CCCC2=C1C(c1ccccc1Br)c1c(ccc3ccccc13)O2 (stereo unspecified)	1	225 (≈ 535 µM)	-2	50	90	0	25	20	75	148 (≈ 352 µM)	136 (≈ 322 µM)	286 (≈ 678 µM)	5
CC1(C)CC(=S)C2=C(C1)Oc1ccc3ccccc3c1C2c1ccccc1 (stereo unspecified)	5	525 (≈ 1420 µM)	5	20	20	50	75	0	35	326 (≈ 879 µM)	336 (≈ 906 µM)	570 (≈ 1540 µM)	15
